{"source": "ChEMBL document CHEMBL1124705", "about": "“Renin inhibitors containing isosteric replacements of the amide bond connecting the P3 and P2 sites” (J Med Chem, 1990)"}
{"target": "Renin (monkey)", "assay": "The compound was tested in vitro for inhibitory activity against Renin in monkey plasma", "units": {"IC50": "µM"}}
{"smiles": "CC(C)C[C@H](NC(=O)CC(O)[C@H](CC(C)C)NC(=O)CNC(=O)[C@H](Cc1ccccc1)NC(=O)OC(C)(C)C)C(=O)NCc1ccccc1", "note": "(stereo not given in full)", "IC50": 1.1}
{"target": "T1, Renin (Homo sapiens, UniProt P00797)", "T1 sequence (P00797 whole entry)": "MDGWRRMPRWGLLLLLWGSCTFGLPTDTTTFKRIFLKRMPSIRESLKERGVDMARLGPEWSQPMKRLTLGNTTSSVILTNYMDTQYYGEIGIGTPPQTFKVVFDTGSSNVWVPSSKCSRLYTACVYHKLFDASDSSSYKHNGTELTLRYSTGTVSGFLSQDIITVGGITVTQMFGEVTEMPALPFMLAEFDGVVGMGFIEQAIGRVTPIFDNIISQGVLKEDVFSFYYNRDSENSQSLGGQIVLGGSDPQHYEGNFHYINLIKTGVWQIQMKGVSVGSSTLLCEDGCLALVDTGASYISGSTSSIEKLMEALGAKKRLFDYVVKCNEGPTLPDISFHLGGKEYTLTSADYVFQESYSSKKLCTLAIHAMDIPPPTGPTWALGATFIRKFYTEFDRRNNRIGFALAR", "assay": "Inhibitory activity against human renin", "method_in_brief": "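It was incubated 2 h at 37 °C with compound added in DMSO. Angiotensin I generated, linear over this period, was corrected for endogenous AI and expressed as percent of DMSO control. IC50 was estimated from semilog plots of three or more concentrations.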", "units": {"IC50": "µM"}}
{"smiles": "CC(C)C[C@H](CC(O)[C@H](CC1CCCCC1)NC(=O)OC(C)(C)C)C(=O)N[C@@H](CC(C)C)C(O)CC(=O)N[C@@H](CC(C)C)C(=O)NCc1ccccc1", "note": "(stereo not given in full)", "IC50": 3.8}
{"smiles": "CC(C)C[C@H](NC(=O)CC(O)[C@H](CC(C)C)NC(=O)[C@H](Cc1ccccc1)CC(O)[C@H](CC(C)C)NC(=O)OCc1ccccc1)C(=O)NCc1ccccc1", "note": "(stereo not given in full)", "IC50": 8.4}
{"smiles": "CC(C)C[C@H](NC(=O)CC(O)[C@H](CC(C)C)NC(=O)CCC(=O)[C@H](Cc1ccccc1)NC(=O)OC(C)(C)C)C(=O)NCc1ccccc1", "note": "(stereo not given in full)", "IC50": 21}
{"smiles": "CC(C)C[C@H](CC(O)[C@H](CC(C)C)NC(=O)OCc1ccccc1)C(=O)N[C@@H](CC(C)C)C(O)CC(=O)N[C@@H](CC(C)C)C(=O)NCc1ccccc1", "note": "(stereo not given in full)", "IC50": 6.7}
{"smiles": "CC(C)C[C@H](NC(=O)CC(O)[C@H](CC(C)C)NC(=O)CCC[C@H](Cc1ccccc1)NC(=O)OC(C)(C)C)C(=O)NCc1ccccc1", "note": "(stereo not given in full)", "IC50": 23}
{"smiles": "CC(C)C[C@H](NC(=O)C[C@@H](O)C(CC1CCCCC1)NC(=O)CC1OC1[C@H](Cc1ccccc1)NC(=O)OC(C)(C)C)C(=O)NCc1cccc(CN)c1", "note": "(stereo not given in full)", "IC50": 0.32}
{"smiles": "CC(C)C[C@H](NC(=O)C[C@@H](O)C(CC1CCCCC1)NC(=O)/C=C/C(O)[C@H](Cc1ccccc1)NC(=O)OC(C)(C)C)C(=O)NCc1ccccc1", "note": "(stereo not given in full)", "IC50": 0.09}
{"smiles": "CC(C)C[C@H](NC(=O)CC(O)[C@H](CC(C)C)NC(=O)[C@H](Cc1c[nH]cn1)NC[C@H](Cc1ccccc1)NC(=O)OC(C)(C)C)C(=O)NCc1ccccc1", "note": "(stereo not given in full)", "IC50": 3.8}
{"smiles": "CC(C)C[C@H](NC(=O)CC(O)[C@H](CC(C)C)NC(=O)CC(O)C(O)[C@H](CC1CCCCC1)NC(=O)OC(C)(C)C)C(=O)NCc1ccccc1", "note": "(stereo not given in full)", "IC50": 6.5}
{"smiles": "CC(C)C[C@H](NC(=O)CC(O)[C@H](CC(C)C)NC(=O)CCC(O)[C@H](CC(C)C)NC(=O)OCc1ccccc1)C(=O)NCc1ccccc1", "note": "(stereo not given in full)", "IC50": 4}
{"smiles": "CC(C)C[C@H](NC(=O)CC(O)[C@H](CC(C)C)NC(=O)[C@H](Cc1cnc[nH]1)N(O)C[C@H](Cc1ccccc1)NC(=O)OC(C)(C)C)C(=O)NCc1ccccc1", "note": "(stereo not given in full)", "IC50": 6.5}
{"smiles": "CC(C)C[C@H](NC(=O)CC(O)[C@H](CC(C)C)NC(=O)[C@H](Cc1c[nH]cn1)CC(O)[C@H](Cc1ccccc1)NC(=O)OC(C)(C)C)C(=O)NCc1ccccc1", "note": "(stereo not given in full)", "IC50": 0.78}
{"smiles": "CC(C)CC(=O)N[C@@H](Cc1ccccc1)CS(=O)(=O)[C@@H](Cc1ccccc1)C(=O)N[C@@H](CC(C)C)C(O)CC(=O)N[C@@H](C)C(=O)N[C@@H](CC(C)C)C(O)CC(=O)NCc1ccccc1", "note": "(stereo not given in full)", "IC50": 1.5}
{"smiles": "CC(C)C[C@H](NC(=O)CC(O)[C@H](CC(C)C)NC(=O)[C@H](Cc1ccccc1)NC[C@H](Cc1ccccc1)NC(=O)OC(C)(C)C)C(=O)NCc1ccccc1", "note": "(stereo not given in full)", "IC50": 4.2}
{"smiles": "CC(C)C[C@H](NC(=O)CC(O)[C@H](CC(C)C)NC(=O)C/C=C/[C@H](Cc1ccccc1)NC(=O)OC(C)(C)C)C(=O)NCc1ccccc1", "note": "(stereo not given in full)", "IC50": 7}
{"smiles": "CC(C)C[C@H](NC(=O)C[C@@H](O)C(Cc1ccccc1)NC(=O)C/C=C/[C@H](Cc1ccccc1)NC(=O)OC(C)(C)C)C(=O)NCc1ccccc1", "note": "(stereo not given in full)", "IC50": 9.2}
{"smiles": "CC(C)C[C@H](NC(=O)CC(O)[C@H](CC(C)C)NC(=O)[C@H](Cc1ccccc1)N(O)C[C@H](Cc1ccccc1)NC(=O)OC(C)(C)C)C(=O)NCc1ccccc1", "note": "(stereo not given in full)", "IC50": 18}
{"smiles": "CC(C)C[C@H](NC(=O)CC(O)[C@H](CC(C)C)NC(=O)[C@H](Cc1ccccc1)[S+]([O-])C[C@H](Cc1ccccc1)NC(=O)OC(C)(C)C)C(=O)NCc1ccccc1", "note": "(stereo not given in full)", "IC50": 5.4}
{"smiles": "CC(C)C[C@H](NC(=O)C[C@@H](O)C(Cc1ccccc1)NC(=O)CC1OC1[C@H](Cc1ccccc1)NC(=O)OC(C)(C)C)C(=O)NCc1ccccc1", "note": "(stereo not given in full)", "IC50": 4.4}
{"smiles": "CC(C)CC(=O)N[C@@H](Cc1ccccc1)C1OC1CC(=O)N[C@@H](CC(C)C)C(O)CC(=O)N[C@@H](CC(C)C)C(=O)NCc1ccccc1", "note": "(stereo not given in full)", "IC50": 29}
{"smiles": "CC(C)C[C@H](NC(=O)CC(O)[C@H](CC(C)C)NC(=O)[C@H](Cc1cnc[nH]1)NC[C@H](CC1CCCCC1)NC(=O)OC(C)(C)C)C(=O)NCc1ccccc1", "note": "(stereo not given in full)", "IC50": 10}
{"smiles": "CC(C)CC(=O)N[C@H](CN[C@H](C(=O)N[C@@H](CC(C)C)C(O)CC(=O)N[C@@H](CC(C)C)C(=O)NCc1ccccc1)C(C)C)C(C)C", "note": "(stereo not given in full)", "IC50": 15}
{"smiles": "CC(C)C[C@H](NC(=O)C[C@@H](O)C(CC1CCCCC1)NC(=O)CCC[C@H](Cc1ccccc1)NC(=O)OC(C)(C)C)C(=O)NCc1cccc(CN)c1", "note": "(stereo not given in full)", "IC50": 0.63}
{"smiles": "CC(C)C[C@H](NC(=O)CC(O)[C@H](CC(C)C)NC(=O)/C=C/C(O)[C@H](Cc1ccccc1)NC(=O)OC(C)(C)C)C(=O)NCc1ccccc1", "note": "(stereo not given in full)", "IC50": 2.1}
{"smiles": "CC(C)C[C@H](NC(=O)C[C@@H](O)C(CC1CCCCC1)NC(=O)CC1OC1[C@H](Cc1ccccc1)NC(=O)OC(C)(C)C)C(=O)NCc1ccccc1", "note": "(stereo not given in full)", "IC50": 0.53}
{"smiles": "CC(C)C[C@H](CC(=O)[C@H](CC1CCCCC1)NC(=O)OC(C)(C)C)C(=O)N[C@@H](CC(C)C)C(O)CC(=O)N[C@@H](CC(C)C)C(=O)NCc1ccccc1", "note": "(stereo not given in full)", "IC50": 26}
{"smiles": "CC(C)CC(=O)N[C@H](CSCC(=O)N[C@@H](CC(C)C)C(O)CC(=O)N[C@@H](CC(C)C)C(=O)NCc1ccccc1)Cc1ccccc1", "note": "(stereo not given in full)", "IC50": 18}
{"smiles": "CC(C)C[C@H](NC(=O)CC(O)[C@H](CC(C)C)NC(=O)C(O)C(O)C(O)[C@H](Cc1ccccc1)NC(=O)OC(C)(C)C)C(=O)NCc1ccccc1", "note": "(stereo not given in full)", "IC50": 11}
{"smiles": "CC(C)C[C@H](NC(=O)C[C@@H](O)C(CC1CCCCC1)NC(=O)[C@H](Cc1cnc[nH]1)NC[C@H](Cc1ccccc1)NC(=O)OC(C)(C)C)C(=O)NCc1ccccc1", "note": "(stereo not given in full)", "IC50": 0.2}
{"smiles": "CC(C)C[C@H](NC(=O)C[C@@H](O)C(CC1CCCCC1)NC(=O)CCC(O)[C@H](Cc1ccccc1)NC(=O)OC(C)(C)C)C(=O)NCc1ccccc1", "note": "(stereo not given in full)", "IC50": 0.061}
{"smiles": "CC(C)CC(=O)N[C@H](CS[C@@H](Cc1ccccc1)C(=O)N[C@@H](CC(C)C)C(O)CC(=O)N[C@@H](C)C(=O)N[C@@H](CC(C)C)C(O)CC(=O)NCc1ccccc1)Cc1ccccc1", "note": "(stereo not given in full)", "IC50": 7.4}
{"smiles": "CC(C)C[C@H](NC(=O)CC(O)[C@H](CC(C)C)NC(=O)CC(O)C(O)[C@H](Cc1ccccc1)NC(=O)OC(C)(C)C)C(=O)NCc1ccccc1", "note": "(stereo not given in full)", "IC50": 1.4}
{"smiles": "CC(C)CC(=O)N[C@H](/C=C/CC(=O)N[C@@H](CC(C)C)C(O)CC(=O)N[C@@H](CC(C)C)C(=O)NCc1ccccc1)Cc1ccccc1", "note": "(stereo not given in full)", "IC50": 13}
{"smiles": "CC(C)C[C@H](NC(=O)CC(O)[C@H](CC(C)C)NC(=O)C/C=C\\[C@H](Cc1ccccc1)NC(=O)OC(C)(C)C)C(=O)NCc1ccccc1", "note": "(stereo not given in full)", "IC50": "> 100"}
{"smiles": "CC(C)CC(=O)N[C@@H](Cc1ccccc1)C[S+]([O-])[C@@H](Cc1ccccc1)C(=O)N[C@@H](CC(C)C)C(O)CC(=O)N[C@@H](C)C(=O)N[C@@H](CC(C)C)C(O)CC(=O)NCc1ccccc1", "note": "(stereo not given in full)", "IC50": 2}
{"smiles": "CC(C)C[C@H](NC(=O)C[C@@H](O)C(CC1CCCCC1)NC(=O)CCC(O)[C@H](Cc1ccccc1)NC(=O)OC(C)(C)C)C(=O)NCc1ccc(CN)cc1", "note": "(stereo not given in full)", "IC50": 0.022}
{"smiles": "CC(C)C[C@H](NC(=O)CC(O)[C@H](CC(C)C)NC(=O)[C@@H](CC(=O)[C@H](Cc1ccccc1)NC(=O)OCc1ccccc1)Cc1ccccc1)C(=O)NCc1ccccc1", "note": "(stereo not given in full)", "IC50": 23}
{"smiles": "CC(C)C[C@H](NC(=O)OCc1ccccc1)C(=O)C[C@@H](Cc1ccccc1)C(=O)N[C@@H](CC(C)C)C(O)CC(=O)N[C@@H](CC(C)C)C(=O)NCc1ccccc1", "note": "(stereo not given in full)", "IC50": 11}
{"smiles": "CC(C)C[C@H](NC(=O)CC(O)[C@H](CC(C)C)NC(=O)[C@H](Cc1ccccc1)CC(O)[C@H](Cc1ccccc1)NC(=O)OCc1ccccc1)C(=O)NCc1ccccc1", "note": "(stereo not given in full)", "IC50": 3.7}
{"smiles": "CC(C)C[C@H](NC(=O)C[C@@H](O)C(CC1CCCCC1)NC(=O)C/C=C/[C@H](Cc1ccccc1)NC(=O)OC(C)(C)C)C(=O)NCc1ccccc1", "note": "(stereo not given in full)", "IC50": 1.3}
{"smiles": "CC(C)C[C@H](NC(=O)C[C@@H](O)C(CC1CCCCC1)NC(=O)/C=C/C(O)[C@H](Cc1ccccc1)NC(=O)OC(C)(C)C)C(=O)NCc1ccc(CNC(=O)OCc2ccccc2)cc1", "note": "(stereo not given in full)", "IC50": 0.47}
{"smiles": "CC(C)C[C@H](NC(=O)[C@H](C)NC(=O)CC(O)[C@H](CC(C)C)NC(=O)[C@H](Cc1ccccc1)[S+]([O-])C[C@H](Cc1ccccc1)NC(=O)OC(C)(C)C)C(O)CC(=O)NCc1ccccc1", "note": "(stereo not given in full)", "IC50": 5.6}
{"smiles": "CC(C)C[C@H](NC(=O)CC(O)[C@H](CC(C)C)NC(=O)CC1OC1[C@H](Cc1ccccc1)NC(=O)OC(C)(C)C)C(=O)NCc1ccccc1", "note": "(stereo in doubt; 32)", "IC50": 1.2}
{"smiles": "CC(C)C[C@H](NC(=O)CC(O)[C@H](CC(C)C)NC(=O)CC1OC1[C@H](Cc1ccccc1)NC(=O)OC(C)(C)C)C(=O)NCc1ccccc1", "note": "(stereo in doubt; 37)", "IC50": "> 100"}
